According to ChEMBL document CHEMBL1629656, “Oritavancin kills stationary-phase and biofilm Staphylococcus aureus cells in vitro” (Antimicrob Agents Chemother, 2009):
Values after ≈ are worked out from the molar mass of the structure shown. Active and inactive are the calls of the source. No cut-off for these calls is given here.

How the values were obtained:
Staphylococcus aureus [1] = assay: Antimicrobial activity against exponential-phase methicillin-sensitive Staphylococcus aureus ATCC 29213 grown on nutrient-depleted CAMHB medium assessed as membrane depolarization after 30 mins using DiSC3(5) dye based fluorescence spectrophotometry; format: functional, organism-based
Staphylococcus aureus [2] = assay: Antimicrobial activity against stationary-phase methicillin-sensitive Staphylococcus aureus ATCC 29213 grown on nutrient-depleted CAMHB medium assessed as membrane depolarization after 30 mins using DiSC3(5) dye based fluorescence spectrophotometry; format: functional, organism-based
Staphylococcus aureus [3] = assay: Bactericidal activity against methicillin-sensitive Staphylococcus aureus assessed as log reduction in bacterial load within 15 to 120 mins; format: functional
Staphylococcus aureus [4] = assay: Bactericidal activity against stationary-phase methicillin-sensitive Staphylococcus aureus ATCC 29213 grown on nutrient-depleted CAMHB medium assessed as log reduction in bacterial count at 0.5 ug/ml after 24 hrs by time kill analysis; format: functional
Staphylococcus aureus [5] = assay: Bactericidal activity against exponential-phase methicillin-sensitive Staphylococcus aureus ATCC 29213 grown on nutrient-depleted CAMHB medium at 0.5 ug/ml after 24 hrs by time kill analysis; format: functional, organism-based
Staphylococcus aureus [6] = assay: Bactericidal activity against exponential-phase methicillin-sensitive Staphylococcus aureus ATCC 29213 grown on nutrient-depleted CAMHB medium at 16 ug/ml after 24 hrs by time kill analysis; format: functional, organism-based
Staphylococcus aureus [7] = assay: Bactericidal activity against exponential-phase methicillin-sensitive Staphylococcus aureus ATCC 29213 grown on nutrient-depleted CAMHB medium at 4 ug/ml after 24 hrs by time kill analysis; format: functional, organism-based
Staphylococcus aureus [8] = assay: Bactericidal activity against stationary-phase methicillin-resistant Staphylococcus aureus ATCC 33591 grown on nutrient-depleted CAMHB medium after 24 hrs by time kill analysis; format: functional, organism-based
Method in brief: (§1)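 Overnight stationary-phase cultures inoculated at ~10^7 CFU/ml into strain-matched spent CAMHB (pH 7.0, filter-sterilized). Oritavancin was kept at 0.002% polysorbate 80; daptomycin wells had 50 μg/ml CaCl2. Incubation at 37°C, 225 rpm. Samples were charcoal-quenched (25 mg/ml) before plating; points are means of duplicates. Bactericidal means ≥3-log drop at 24 h versus inoculum. ≥3 repeats.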

Staphylococcus aureus [9] = assay: Bactericidal activity against stationary-phase methicillin-resistant Staphylococcus aureus ATCC 33591 grown on nutrient-depleted CAMHB medium assessed as reduction in bacterial count at 0.5 ug/ml after 24 hrs by time kill analysis; format: functional; method in brief: as §1
Staphylococcus aureus [10] = assay: Antimicrobial activity against stationary-phase methicillin-sensitive Staphylococcus aureus ATCC 29213 grown on nutrient-depleted CAMHB medium assessed as membrane permeability after 30 mins by propidium iodide staining-based fluorescence spectrophotometry; format: functional, organism-based
Staphylococcus aureus [11] = assay: Antimicrobial activity against exponential-phase methicillin-sensitive Staphylococcus aureus ATCC 29213 grown on nutrient-depleted CAMHB medium assessed as membrane permeability after 30 mins by propidium iodide staining-based fluorescence spectrophotometry; format: functional, organism-based
Staphylococcus aureus [12] = assay: Bactericidal activity against exponential-phase methicillin-sensitive Staphylococcus aureus ATCC 29213 assessed as log reduction in bacterial count at 16 ug/ml within 15 mins by time kill analysis; format: functional
Method in brief: (§2)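 Short (2-h) time-kill of ATCC 29213 at OD600 0.005 (~10^6 CFU/ml) in 10 mM HEPES-Cl pH 7.5 with 50 μg/ml CaCl2. Exponential cells had 5 mM glucose and stationary cells none. Oritavancin was tested without polysorbate 80; viable counts were taken by serial dilution plating. Three repeats; one shown.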

Staphylococcus aureus [13] = assay: Bactericidal activity against exponential-phase methicillin-sensitive Staphylococcus aureus ATCC 29213 assessed as log reduction in bacterial count at 4 ug/ml within 2 hrs by time kill analysis; format: functional
Staphylococcus aureus [14] = assay: Bactericidal activity against stationary-phase methicillin-sensitive Staphylococcus aureus ATCC 29213 assessed as log reduction in bacterial count at 4 ug/ml within 2 hrs by time kill analysis; format: functional
Staphylococcus aureus [15] = assay: Bactericidal activity against stationary-phase methicillin-sensitive Staphylococcus aureus ATCC 29213 assessed as log reduction in bacterial count at 16 ug/ml within 2 hrs by time kill analysis; format: functional; method in brief: as §2
Staphylococcus aureus [16] = assay: Inhibition of cell division in stationary-phase methicillin-resistant Staphylococcus aureus ATCC 43300 assessed as absence of appearance of septal midline at 1 ug/ml by transmission electron microscopy; format: functional, organism-based
Method in brief: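 Stationary-phase MRSA ATCC 43300 (5 × 10^7 CFU/ml) exposed for 3 h in nutrient-depleted CAMHB. Cells were fixed in 2.5% glutaraldehyde, post-fixed in 2% osmium tetroxide and en bloc stained with uranyl acetate. Samples were ethanol-dehydrated, embedded in LR White, thin-sectioned, and stained with uranyl acetate/lead citrate. Septa were viewed by TEM at 100 kV.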

Staphylococcus aureus [17] = assay: Antimicrobial activity against methicillin-sensitive Staphylococcus aureus ATCC 29213 planktonic cells by broth microdilution method; format: functional
Method in brief: (§3)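 Planktonic MIC read in the MBEC system against cells shed from 24-h peg biofilms (grown in tryptic soy broth, 37°C, 150 rpm), after 24-h exposure to serially diluted drug in CAMHB without polysorbate 80. Ranges come from ≥3 independent experiments.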

Staphylococcus aureus [18] = assay: Antimicrobial activity against methicillin-resistant Staphylococcus aureus ATCC 33591 planktonic cells by broth microdilution method; format: functional; method in brief: as §3
Staphylococcus aureus [19] = assay: Antimicrobial activity against vancomycin-resistant Staphylococcus aureus isolate VRS5 planktonic cells by broth microdilution method; format: functional; method in brief: as §3
Staphylococcus aureus [20] = assay: Antimicrobial activity against methicillin-sensitive Staphylococcus aureus ATCC 29213 assessed as inhibition of bacterial biofilm formation after 1 hr by serial dilution method; format: functional
Staphylococcus aureus [21] = assay: Antimicrobial activity against methicillin-sensitive Staphylococcus aureus ATCC 29213 assessed as inhibition of biofilm formation after 24 hrs by serial dilution method; format: functional
Method in brief: (§4)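 24-h biofilms grown on MBEC peg lids from 10^7 CFU/ml inocula in tryptic soy broth at 37°C, 150 rpm. After a saline wash, pegs were exposed for 24 h to serially diluted drug in CAMHB with no polysorbate 80. Pegs were washed, sonicated 5 min into CAMHB recovery plates and incubated 24 h; MBEC is the lowest sterilizing concentration. Ranges come from ≥3 independent experiments.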

Staphylococcus aureus [22] = assay: Antimicrobial activity against methicillin-resistant Staphylococcus aureus ATCC 33591 assessed as inhibition of biofilm formation after 24 hrs by serial dilution method; format: functional; method in brief: as §4
Staphylococcus aureus [23] = assay: Bactericidal activity against stationary-phase vancomycin-resistant Staphylococcus aureus isolate VRS5 after 24 hrs by time kill analysis; format: functional, organism-based; method in brief: as §1
Homo sapiens = assay: fCmin in human at 200 […]; format: ADME, organism-based; details: in vivo
Staphylococcus aureus [24] = assay: Antimicrobial activity against 4.6 X 10^6 CFU/peg methicillin-susceptible Staphylococcus aureus ATCC 29213 planktonic cells by broth microdilution method
Staphylococcus aureus [25] = assay: Antimicrobial activity against 4.6 X 10^6 CFU/peg methicillin-susceptible Staphylococcus aureus ATCC 29213 assessed as inhibition of biofilm formation after 24 hrs by serial dilution method
Staphylococcus aureus [26] = assay: Bactericidal activity against stationary-phase vancomycin-resistant Staphylococcus aureus isolate VRS5 grown on nutrient-depleted CAMHB medium assessed as log reduction in bacterial count at 4 ug/ml after 24 hrs by time kill analysis

In the case of `CN[C@H](CC(C)C)C(=O)N[C@H]1C(=O)N[C@@H](CC(N)=O)C(=O)N[C@H]2C(=O)N[C@H]3C(=O)N[C@H](C(=O)N[C@H](C(=O)O)c4cc(O)cc(O)c4-c4cc3ccc4O)[C@H](O[C@H]3C[C@](C)(N)[C@@H](O)[C@H](C)O3)c3ccc(c(Cl)c3)Oc3cc2cc(c3O[C@@H]2O[C@H](CO)[C@@H](O)[C@H](O)[C@H]2O[C@H]2C[C@](C)(NCc3ccc(-c4ccc(Cl)cc4)cc3)[C@@H](O)[C@H](C)O2)Oc2ccc(cc2Cl)[C@H]1O` [ORITAVANCIN], the Activity (Staphylococcus aureus [1]) is reported as “Dose-dependent effect”, the Activity (Staphylococcus aureus [2]) is reported as “Dose-dependent effect” and the FC (Staphylococcus aureus [3]) is reported as “>=3”. The FC (Staphylococcus aureus [4]) was 2.9, the Activity (Staphylococcus aureus [5]) was “Active” and the Activity (Staphylococcus aureus [6]) was “Active”. For the same compound, the Activity (Staphylococcus aureus [7]) was “Active”, the Activity (Staphylococcus aureus [8]) was “Dose-dependent effect” and the “fold change (FC)” value (Staphylococcus aureus [9]) was 0.4. The Activity (Staphylococcus aureus [10]) was “Dose-dependent effect”, the Activity (Staphylococcus aureus [11]) was “Dose-dependent effect” and the FC (Staphylococcus aureus [12]) was 3.2. It also gave an FC (Staphylococcus aureus [13]) of 2.9, an FC (Staphylococcus aureus [14]) of 0.9 and an FC (Staphylococcus aureus [15]) of 1.5. The inhibition (Staphylococcus aureus [16]) was “Active”, the MIC (Staphylococcus aureus [17]) was 2 µg/mL (≈ 1.12 µM) and the MIC (Staphylococcus aureus [18]) was 0.5 µg/mL (≈ 0.279 µM). It also gave an MIC (Staphylococcus aureus [19]) of 2 µg/mL (≈ 1.12 µM), an MBEC (Staphylococcus aureus [20]) of 4 µg/mL and an MBEC (Staphylococcus aureus [21]) of 2 µg/mL. For the same compound, the MBEC (Staphylococcus aureus [22]) was 0.5 µg/mL, the Activity (Staphylococcus aureus [23]) was “Dose-dependent effect” and the fCmin (Homo sapiens) was 0.5 µg/mL. The MIC (Staphylococcus aureus [24]) was 4 µg/mL (≈ 2.23 µM), the MBEC (Staphylococcus aureus [25]) was 8 µg/mL and the FC (Staphylococcus aureus [26]) was 2.2.
